Results: ChEMBL document CHEMBL4257543, “Structural optimization and antibacterial evaluation of rhodomyrtosone B analogues against MRSA strains” (Medchemcomm, 2018)
≈ marks a conversion by molar mass, not a printed value. Calls of active or inactive are those of the source. No cut-off for these calls is given here.

Columns and labels:
Staphylococcus aureus [1] = assay: Antibacterial activity against methicillin-resistant Staphylococcus aureus JCSC 4788 by micro dilution susceptibility test; assay type: functional
Outline: (§1)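 Microbroth dilution MIC in Mueller–Hinton broth following CLSI guidelines, vancomycin as positive control; resazurin added as visible growth indicator. Assays run at least in triplicate.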

Staphylococcus aureus [2] = assay: Antibacterial activity against Staphylococcus aureus ATCC 6538 by micro dilution susceptibility test; assay type: functional; outline: as §1
Staphylococcus aureus [3] = assay: Induction of membrane disruption in methicillin-resistant Staphylococcus aureus JCSC 4788 assessed as increase in fluorescence intensity at 0.25 to 8 ug/ml measured after 3 hrs by SYTOX green dye based fluorescence assay; assay type: functional, organism-based
Outline: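 Exponential-phase MRSA JCSC 4788 washed and set to OD620 0.4 in 0.85% NaCl, exposed to serial compound concentrations for 3 h, then 3 μM SYTOX Green for 20 min. Fluorescence read at ex 504/em 523 nm with melittin as positive control and vancomycin as comparator; mean ± SD, n = 3.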

SMILES | MIC (Staphylococcus aureus [1]) [µg/mL] | MIC (Staphylococcus aureus [2]) [µg/mL] | Activity (Staphylococcus aureus [3])
CCCCCCCCC(=O)c1c(O)cc(O)c2c1OC1=C(C(=O)C(C)(C)C(=O)C1(C)C)C2CC(C)C (stereo not drawn) | 0.5 (≈ 1 µM) | 0.25 (≈ 0.501 µM) | 
CC[C@H](C)[C@H](NC(=O)CN)C(=O)NCC(=O)N[C@@H](C)C(=O)N[C@H](C(=O)N[C@@H](CC(C)C)C(=O)N[C@@H](CCCCN)C(=O)N[C@H](C(=O)N[C@@H](CC(C)C)C(=O)N[C@H](C(=O)N[C@H](C(=O)NCC(=O)N[C@@H](CC(C)C)C(=O)N1CCC[C@H]1C(=O)N[C@@H](C)C(=O)N[C@@H](CC(C)C)C(=O)N[C@H](C(=O)N[C@@H](CO)C(=O)N[C@@H](Cc1c[nH]c2ccccc12)C(=O)N[C@H](C(=O)N[C@@H](CCCCN)C(=O)N[C@@H](CCCNC(=N)N)C(=O)N[C@@H](CCCCN)C(=O)N[C@@H](CCCNC(=N)N)C(=O)N[C@@H](CCC(N)=O)C(=O)N[C@@H](CCC(N)=O)C(N)=O)[C@@H](C)CC)[C@@H](C)CC)[C@@H](C)O)[C@@H](C)O)C(C)C)C(C)C |  |  | Active
CC(C)CC1C2=C(Oc3c(C(=O)C4CCCC4)c(O)cc(O)c31)C(C)(C)C(=O)C(C)(C)C2=O (stereo not drawn) | 4 (≈ 8.8 µM) | 4 (≈ 8.8 µM) | 
CC(C)CC1C2=C(Oc3c(C(=O)C(C)C)c(O)cc(O)c31)C(C)(C)C(=O)C(C)(C)C2=O (stereo not drawn) | 4 (≈ 9.33 µM) | 4 (≈ 9.33 µM) | 
CC(C)CC1C2=C(Oc3c(C=O)c(O)cc(O)c31)C(C)(C)C(=O)C(C)(C)C2=O (stereo not drawn) | 128 (≈ 331 µM) | 128 (≈ 331 µM) | 
CCCCCC(=O)c1c(O)cc(O)c2c1OC1=C(C(=O)C(C)(C)C(=O)C1(C)C)C2CC(C)C (stereo not drawn) | 0.5 (≈ 1.1 µM) | 0.5 (≈ 1.1 µM) | 
CC(C)CC1C2=C(Oc3c(C(=O)CCc4ccccc4)c(O)cc(O)c31)C(C)(C)C(=O)C(C)(C)C2=O (stereo not drawn) | 2 (≈ 4.08 µM) | 2 (≈ 4.08 µM) | 
CCCCCCCCCCCCCC(=O)c1c(O)cc(O)c2c1OC1=C(C(=O)C(C)(C)C(=O)C1(C)C)C2CC(C)C (stereo not drawn) | 256 (≈ 450 µM) | 128 (≈ 225 µM) | 
CCCCCCCCCCCCCCCC(=O)c1c(O)cc(O)c2c1OC1=C(C(=O)C(C)(C)C(=O)C1(C)C)C2CC(C)C (stereo not drawn) | > 256 | > 256 | 
CCCCC(=O)c1c(O)cc(O)c2c1OC1=C(C(=O)C(C)(C)C(=O)C1(C)C)C2CC(C)C (stereo not drawn) | 1 (≈ 2.26 µM) | 0.5 (≈ 1.13 µM) | 
CC(C)CC(=O)c1c(O)cc2c(c1O)C(CC(C)C)C1=C(O2)C(C)(C)C(=O)C(C)(C)C1=O (stereo not drawn) | 1 (≈ 2.26 µM) | 1 (≈ 2.26 µM) | 
CCCCCCC(=O)c1c(O)cc(O)c2c1OC1=C(C(=O)C(C)(C)C(=O)C1(C)C)C2CC(C)C (stereo not drawn) | 0.5 (≈ 1.06 µM) | 0.25 (≈ 0.531 µM) | 
